Test results taken from ChEMBL document CHEMBL3352339, “Implications of N-capped urea/thiourea and C-capped 3-(1-piperazinyl)-1,2-benzisothiazole with bridging Gly-Val/Phe-Gly-Val-Pro as therapeutic targets” (Eur J Med Chem, 2014).
≈ marks a conversion by molar mass, not a printed value. Starred links: 1 amine or outer side, 2 acyl side, 3 side chain; linkers in the order of their positions; H or OH if unused. Residues, ends and D or L forms follow the SMILES beside them. *: point of attachment. Thiocarbamoyl(N-2-FPh) = Fc1ccccc1NC(=S)*; X1 = c1ccc2c(N3CCN(*)CC3)nsc2c1; NH(4-F-phenyl) = Fc1ccc(N*)cc1; X2 = Fc1ccc(NC(=S)*)cc1; Boc = CC(C)(C)OC(=O)*; CO = O=C([*:1])[*:2]

Columns and labels:
Fusarium oxysporum [1] = test: Antifungal activity against Fusarium oxysporum at 50 ug/mL incubated for 3 days by agar well diffusion method; format: functional; conditions: 72 h, read-out: IZ
Outline: (§1)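 Fungal growth inhibition measured by agar well diffusion, with bavistin as the reference. Records the mean inhibition-zone diameter (mm) around each well.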

[2] = Antiglycation activity using bovine serum albumin incubated at 37 degC for 7 days by spectrofluorimetry; format: physicochemical
Outline: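 Glycation of bovine serum albumin, with rutin as the reference standard. IC50 values are averages of triplicate runs.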

Urease = Urease (Canavalia ensiformis, UniProt P07374); test: Inhibition of jack bean urease assessed as reduction in ammonia production incubated at 30 degC for 15 mins by indophenol method
Outline: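 Inhibition of jack bean urease, with thiourea as the reference standard. IC50 values are the average of triplicate runs.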

[3] = Inhibition of sheep stomach parietal cells gastric H+/K+-ATPase activity assessed as reduction in inorganic phosphorus production by Fiske Subbarow's method; format: tissue-based, Ovis aries
Outline: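 Inhibition of purified H+/K+-ATPase, with omeprazole as the reference. IC50 is the mean of triplicate runs.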

Escherichia coli [4] = test: Antibacterial activity against Escherichia coli at 50 ug/mL incubated for 24 hrs by agar well diffusion method; format: functional; conditions: read-out: IZ
Outline: (§2)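 Agar well diffusion against the bacterial isolate, with streptomycin as the reference drug. Read-out is the average diameter (mm) of the growth-inhibition zone around the well.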

Xanthomonas oryzae [5] = test: Antibacterial activity against Xanthomonas oryzae at 50 ug/mL incubated for 24 hrs by agar well diffusion method; format: functional; conditions: read-out: IZ
Klebsiella pneumoniae [6] = test: Antibacterial activity against Klebsiella pneumoniae at 50 ug/mL incubated for 24 hrs by agar well diffusion method; format: functional; conditions: read-out: IZ; outline: as §2
Staphylococcus [7] = test: Antibacterial activity against Coagulase positive Staphylococcus at 50 ug/mL incubated for 24 hrs by agar well diffusion method; format: functional; conditions: read-out: IZ; outline: as §2
Aspergillus flavus [8] = test: Antifungal activity against Aspergillus flavus at 50 ug/mL incubated for 3 days by agar well diffusion method; format: functional; conditions: 72 h, read-out: IZ; outline: as §1
Aspergillus niger [9] = test: Antifungal activity against Aspergillus niger at 50 ug/mL incubated for 3 days by agar well diffusion method; format: functional; conditions: 72 h, read-out: IZ; outline: as §1
Fusarium verticillioides [10] = test: Antifungal activity against Fusarium moniliforme at 50 ug/mL incubated for 3 days by agar well diffusion method; format: functional; conditions: 72 h, read-out: IZ; outline: as §1
Fusarium verticillioides [11] = test: Antifungal activity against Fusarium moniliforme incubated for 48 to 72 hrs by agar microdilution method; format: functional
Outline: (§3)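 MIC by microdilution against the fungal strain, limited to compounds showing significant zones in the diffusion assay. Bavistin was used as the reference.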

Fusarium oxysporum [12] = test: Antifungal activity against Fusarium oxysporum incubated for 48 to 72 hrs by agar microdilution method; format: functional; outline: as §3
Escherichia coli [13] = test: Antibacterial activity against Escherichia coli incubated for 24 hrs by agar microdilution method; format: functional
Xanthomonas oryzae [14] = test: Antibacterial activity against Xanthomonas oryzae incubated for 24 hrs by agar microdilution method; format: functional
Klebsiella pneumoniae [15] = test: Antibacterial activity against Klebsiella pneumoniae incubated for 24 hrs by agar microdilution method; format: functional
Staphylococcus [16] = test: Antibacterial activity against Coagulase positive Staphylococcus incubated for 24 hrs by agar microdilution method; format: functional
Aspergillus flavus [17] = test: Antifungal activity against Aspergillus flavus incubated for 48 to 72 hrs by agar microdilution method; format: functional; outline: as §3
Aspergillus niger [18] = test: Antifungal activity against Aspergillus niger incubated for 48 to 72 hrs by agar microdilution method; format: functional; outline: as §3

Sequence of Urease (P07374 whole entry): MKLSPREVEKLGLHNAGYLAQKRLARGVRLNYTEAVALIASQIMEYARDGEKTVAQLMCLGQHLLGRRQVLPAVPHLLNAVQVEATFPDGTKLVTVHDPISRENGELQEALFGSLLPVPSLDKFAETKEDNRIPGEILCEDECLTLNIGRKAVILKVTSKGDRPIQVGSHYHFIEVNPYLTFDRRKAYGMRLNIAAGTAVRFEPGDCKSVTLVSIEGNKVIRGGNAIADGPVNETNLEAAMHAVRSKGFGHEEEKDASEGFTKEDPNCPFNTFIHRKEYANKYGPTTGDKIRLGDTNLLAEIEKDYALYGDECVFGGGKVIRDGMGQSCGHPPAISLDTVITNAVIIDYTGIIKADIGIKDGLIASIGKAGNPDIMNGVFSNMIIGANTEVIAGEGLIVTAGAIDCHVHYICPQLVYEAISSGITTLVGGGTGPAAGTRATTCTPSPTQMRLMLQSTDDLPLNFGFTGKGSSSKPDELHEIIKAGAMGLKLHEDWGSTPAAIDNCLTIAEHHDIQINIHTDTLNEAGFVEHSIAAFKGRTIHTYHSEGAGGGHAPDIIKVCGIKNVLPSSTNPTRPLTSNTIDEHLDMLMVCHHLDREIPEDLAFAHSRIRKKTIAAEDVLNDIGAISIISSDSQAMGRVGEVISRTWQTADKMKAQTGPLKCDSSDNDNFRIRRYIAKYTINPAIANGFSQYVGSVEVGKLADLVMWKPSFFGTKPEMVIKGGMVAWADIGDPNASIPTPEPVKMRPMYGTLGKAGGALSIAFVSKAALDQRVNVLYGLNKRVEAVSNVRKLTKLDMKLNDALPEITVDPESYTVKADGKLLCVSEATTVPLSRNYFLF

| Structure (SMILES) | zone of inhibition at 50 µg/mL (Fusarium oxysporum [1]) | IC50 [2] | IC50 (Urease) | IC50 [3] | zone of inhibition at 50 µg/mL (Escherichia coli [4]) | zone of inhibition at 50 µg/mL (Xanthomonas oryzae [5]) | zone of inhibition at 50 µg/mL (Klebsiella pneumoniae [6]) | zone of inhibition at 50 µg/mL (Staphylococcus [7]) | zone of inhibition at 50 µg/mL (Aspergillus flavus [8]) | zone of inhibition at 50 µg/mL (Aspergillus niger [9]) | zone of inhibition at 50 µg/mL (Fusarium verticillioides [10]) | MIC (Fusarium verticillioides [11]) | MIC (Fusarium oxysporum [12]) | IC50 ([3]; read-out: IC50) | MIC (Escherichia coli [13]) | MIC (Xanthomonas oryzae [14]) | MIC (Klebsiella pneumoniae [15]) | MIC (Staphylococcus [16]) | MIC (Aspergillus flavus [17]) | MIC (Aspergillus niger [18]) |
| --- | --- | --- | --- | --- | --- | --- | --- | --- | --- | --- | --- | --- | --- | --- | --- | --- | --- | --- | --- | --- |
| CC(C)[C@H](NC(=O)CNC(=O)OC(C)(C)C)C(=O)NCC(=O)N[C@H](C(=O)N1CCC[C@H]1C(=O)N1CCN(c2nsc3ccccc23)CC1)C(C)C (Boc-GVGVP-X1) | 6 mm | 250 µM | 295 µM | Not Active | 6 mm | 4 mm | 40.3 mm | 5 mm | 4 mm | 5 mm | 5 mm |  |  |  |  |  |  |  |  |  |
| CC(C)[C@H](NC(=O)CNC(=O)[C@H](Cc1ccccc1)NC(=O)CNC(=S)Nc1ccc(F)cc1)C(=O)N1CCC[C@H]1C(=O)N1CCN(c2nsc3ccccc23)CC1 (X2-GFGVP-X1) | 35 mm | 42 µM | 33 µM |  | 35 mm | 34 mm |  | 35 mm | 36 mm | 35 mm | 36 mm | 9.75 µg/mL (≈ 11.7 µM) | 11 µg/mL (≈ 13.3 µM) | 72 µM | 9 µg/mL (≈ 10.8 µM) | 7.5 µg | 8.5 µg/mL (≈ 10.2 µM) | 9 µg/mL (≈ 10.8 µM) | 10.2 µg/mL (≈ 12.3 µM) | 9.75 µg/mL (≈ 11.7 µM) |
| CC(C)[C@H](NC(=O)CNC(=S)Nc1ccc(F)cc1)C(=O)NCC(=O)N[C@H](C(=O)N1CCC[C@H]1C(=O)N1CCN(c2nsc3ccccc23)CC1)C(C)C (X2-GVGVP-X1) | 35 mm | 34 µM | 35 µM |  | 32 mm | 29 mm |  | 31 mm | 34 mm | 35 mm | 35 mm | 11 µg/mL (≈ 14.1 µM) | 13.2 µg/mL (≈ 16.9 µM) | 76 µM | 10.2 µg/mL (≈ 13.1 µM) | 9.5 µg | 10 µg/mL (≈ 12.8 µM) | 10.8 µg/mL (≈ 13.7 µM) | 12.8 µg/mL (≈ 16.3 µM) | 10.5 µg/mL (≈ 13.4 µM) |
| CC(C)[C@H](NC(=O)CNC(=O)[C@H](Cc1ccccc1)NC(=O)CNC(=O)Nc1ccc(F)cc1)C(=O)N1CCC[C@H]1C(=O)N1CCN(c2nsc3ccccc23)CC1 ({NH(4-F-phenyl)-CO}-GFGVP-X1) | 32 mm | 44 µM | 35 µM |  | 33 mm | 31 mm |  | 32 mm | 31 mm | 30 mm | 31 mm | 11 µg/mL (≈ 13.5 µM) | 12.2 µg/mL (≈ 15 µM) | 80 µM | 11 µg/mL (≈ 13.5 µM) | 8.75 µg | 9.25 µg/mL (≈ 11.4 µM) | 11.2 µg/mL (≈ 13.8 µM) | 11 µg/mL (≈ 13.5 µM) | 10.5 µg/mL (≈ 12.9 µM) |
| CC(C)[C@H](NC(=O)CNC(=O)Nc1ccc(F)cc1)C(=O)NCC(=O)N[C@H](C(=O)N1CCC[C@H]1C(=O)N1CCN(c2nsc3ccccc23)CC1)C(C)C ({NH(4-F-phenyl)-CO}-GVGVP-X1) | 30 mm | 40 µM | 39 µM |  | 30 mm | 27 mm |  | 29 mm | 32 mm | 33 mm | 34 mm | 13.5 µg/mL (≈ 17.6 µM) | 14.5 µg/mL (≈ 18.9 µM) | 78 µM | 12.8 µg/mL (≈ 16.6 µM) | 10.5 µg | 11.2 µg/mL (≈ 14.7 µM) | 13.2 µg/mL (≈ 17.3 µM) | 14.5 µg/mL (≈ 18.9 µM) | 11.8 µg/mL (≈ 15.3 µM) |
| CC(C)[C@H](NC(=O)CNC(=O)[C@H](Cc1ccccc1)NC(=O)CNC(=S)Nc1ccccc1F)C(=O)N1CCC[C@H]1C(=O)N1CCN(c2nsc3ccccc23)CC1 ({Thiocarbamoyl(N-2-FPh)}-GFGVP-X1) | 31 mm | 48 µM | 38 µM |  | 32 mm | 31 mm |  | 31 mm | 30 mm | 31 mm | 28 mm | 9.25 µg/mL (≈ 11.1 µM) | 13 µg/mL (≈ 15.7 µM) | 102 µM | 11 µg/mL (≈ 13.3 µM) | 11 µg | 10.8 µg/mL (≈ 13 µM) | 11.2 µg/mL (≈ 13.6 µM) | 13 µg/mL (≈ 15.7 µM) | 12.8 µg/mL (≈ 15.4 µM) |
| CC(C)[C@H](NC(=O)CNC(=S)Nc1ccccc1F)C(=O)NCC(=O)N[C@H](C(=O)N1CCC[C@H]1C(=O)N1CCN(c2nsc3ccccc23)CC1)C(C)C ({Thiocarbamoyl(N-2-FPh)}-GVGVP-X1) | 30 mm | 50 µM | 40 µM |  | 27 mm | 24 mm |  | 27 mm | 29 mm | 30 mm | 31 mm | 13 µg/mL (≈ 16.6 µM) | 15.2 µg/mL (≈ 19.5 µM) | 92 µM | 14.2 µg/mL (≈ 18.2 µM) |  | 16 µg/mL (≈ 20.5 µM) | 15.5 µg/mL (≈ 19.8 µM) | 16.5 µg/mL (≈ 21.1 µM) | 15.2 µg/mL (≈ 19.5 µM) |
| CN[C@@H]1[C@H](O[C@H]2[C@H](O[C@H]3[C@H](O)[C@@H](O)[C@H](N=C(N)N)[C@@H](O)[C@@H]3N=C(N)N)O[C@@H](C)[C@]2(O)C=O)O[C@@H](CO)[C@H](O)[C@H]1O [STREPTOMYCIN] |  |  |  |  | 14 mm | 11 mm |  | 13 mm |  |  |  |  |  |  | 22 µg/mL (≈ 37.8 µM) | 18 µg | 20 µg/mL (≈ 34.4 µM) | 21 µg/mL (≈ 36.1 µM) |  |  |
